Source: ChEMBL document CHEMBL3992493, “New approach of delivering cytotoxic drugs towards CAIX expressing cells: A concept of dual-target drugs” (Eur J Med Chem, 2017)
One block for each molecule: values may come before it. The source made the active and inactive calls. The calls are words filed in the database; no cut-off is given here.

Columns and labels:
[1] = tested on: MDCK; assay: Cytotoxicity against carbonic anhydrase 9 knockdown MDCK cells assessed as reduction in cell viability at 500 nM after 72 hrs under anoxic condition by Alamar blue assay; format: cell-based, Canis lupus familiaris; settings: dog, 0.5 µM
How it was run: (§1)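 MDCK CAIX+ or CAIX− cells, 24 h anoxic preincubation (≤0.02% O2, 5% CO2) in pre-equilibrated DMEM. ATR inhibitors (0.5% DMSO) applied for 72 h without irradiation, then washed off, and 72 h normoxic regrowth. Readout by 2 h alamarBlue conversion under normoxia.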

[2] = tested on: MDCK; assay: Cytotoxicity against carbonic anhydrase 9 knockdown MDCK cells assessed as reduction in cell viability at 500 nM pretreated for 1 hr followed by 4 Gy irradiation under anoxic condition by Alamar blue assay; format: cell-based, Canis lupus familiaris; settings: dog, 0.5 µM
How it was run: (§2)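 MDCK cells with or without CAIX, pre-exposed 24 h to anoxia (≤0.02% O2, 5% CO2, balance N2) in pre-equilibrated DMEM. ATR inhibitors in 0.5% DMSO added 1 h before 4 Gy X-irradiation. Exposure 72 h total, medium replaced, then 72 h normoxic regrowth. Viability by 2 h alamarBlue in normoxia.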

[3] = tested on: MDCK; assay: Cytotoxicity against carbonic anhydrase 9 knockdown MDCK cells assessed as reduction in cell viability at 500 nM pretreated for 1 hr followed by 2 Gy irradiation under normoxic condition by Alamar blue assay; format: cell-based, Canis lupus familiaris; settings: dog, 0.5 µM
How it was run: (§3)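 ATR inhibitor plus radiation: MDCK CAIX+/CAIX− cells were preconditioned 24 h under normoxia (21% O2) or anoxia (≤0.02% O2). Compound in 0.5% DMSO was added 1 h before X-irradiation, 2 Gy normoxic or 4 Gy anoxic. Total compound exposure was 72 h, then washout and 72 h normoxic regrowth. Readout was 2 h alamarBlue conversion, as relative viability.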

[4] = tested on: MDCK; assay: Cytotoxicity against carbonic anhydrase 9 knockdown MDCK cells assessed as reduction in cell viability at 500 nM pretreated for 72 hrs followed by 72 hrs incubation under normoxic condition by Alamar blue assay; format: cell-based, Canis lupus familiaris; settings: dog, 0.5 µM
How it was run: (§4)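 MDCK cells transfected with human CAIX or scrambled vector, normoxia (21% O2, 5% CO2). ATR inhibitors in 0.5% DMSO for 72 h, medium replaced, cells grown a further 72 h. Viability from 2 h alamarBlue conversion in normoxia.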

[5] = target: Carbonic anhydrase 2 (Homo sapiens, UniProt P00918); assay: Binding affinity to recombinant human carbonic anhydrase 2 after 15 mins by stopped-flow CO2 hydration assay
[6] = target: Carbonic anhydrase 9 (Homo sapiens, UniProt Q16790); assay: Binding affinity to recombinant human carbonic anhydrase 9 after 15 mins by stopped-flow CO2 hydration assay
[7] = tested on: MDCK; assay: Cytotoxicity against MDCK cells expressing carbonic anhydrase 9 assessed as reduction in cell viability at 500 nM after 72 hrs under anoxic condition by Alamar blue assay; format: functional, cell-based; settings: Canis lupus familiaris; how it was run: as §1
[8] = target: Carbonic anhydrase 12 (Homo sapiens, UniProt O43570); assay: Binding affinity to recombinant human carbonic anhydrase 12 after 15 mins by stopped-flow CO2 hydration assay
Chain of Carbonic anhydrase 12 (O43570 whole entry): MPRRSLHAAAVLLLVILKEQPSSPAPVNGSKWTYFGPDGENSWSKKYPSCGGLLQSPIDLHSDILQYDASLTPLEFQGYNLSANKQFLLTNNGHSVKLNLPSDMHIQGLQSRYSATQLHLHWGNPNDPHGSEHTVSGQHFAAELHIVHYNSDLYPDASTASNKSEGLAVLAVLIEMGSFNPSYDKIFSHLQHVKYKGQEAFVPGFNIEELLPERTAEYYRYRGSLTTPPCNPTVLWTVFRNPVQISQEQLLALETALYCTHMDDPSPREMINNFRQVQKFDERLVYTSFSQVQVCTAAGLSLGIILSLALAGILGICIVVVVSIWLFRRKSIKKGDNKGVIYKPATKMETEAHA

[9] = tested on: MDCK; assay: Cytotoxicity against MDCK cells expressing carbonic anhydrase 9 assessed as reduction in cell viability at 500 nM pretreated for 72 hrs followed by 72 hrs incubation under normoxic condition by Alamar blue assay; format: functional, cell-based; settings: Canis lupus familiaris; how it was run: as §4
[10] = tested on: MDCK; assay: Cytotoxicity against MDCK cells expressing carbonic anhydrase 9 assessed as reduction in cell viability at 500 nM pretreated for 1 hr followed by 4 Gy irradiation under anoxic condition by Alamar blue assay; format: functional, cell-based; settings: Canis lupus familiaris; how it was run: as §2
[11] = tested on: MDCK; assay: Cytotoxicity against MDCK cells expressing carbonic anhydrase 9 assessed as reduction in cell viability at 500 nM pretreated for 1 hr followed by 2 Gy irradiation under normoxic condition by Alamar blue assay; format: functional, cell-based; settings: Canis lupus familiaris
How it was run: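 MDCK CAIX+ cells (human CAIX transfected) under normoxia (21% O2, 5% CO2). ATR inhibitors in 0.5% DMSO added 1 h before X-irradiation with 2 Gy. Exposure 72 h total, medium replaced, then 72 h further growth. Viability by 2 h alamarBlue conversion in normoxia.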

[12] = target: Carbonic anhydrase 1 (Homo sapiens, UniProt P00915); assay: Binding affinity to recombinant human carbonic anhydrase 1 after 15 mins by stopped-flow CO2 hydration assay
Chain of Carbonic anhydrase 1 (P00915 whole entry): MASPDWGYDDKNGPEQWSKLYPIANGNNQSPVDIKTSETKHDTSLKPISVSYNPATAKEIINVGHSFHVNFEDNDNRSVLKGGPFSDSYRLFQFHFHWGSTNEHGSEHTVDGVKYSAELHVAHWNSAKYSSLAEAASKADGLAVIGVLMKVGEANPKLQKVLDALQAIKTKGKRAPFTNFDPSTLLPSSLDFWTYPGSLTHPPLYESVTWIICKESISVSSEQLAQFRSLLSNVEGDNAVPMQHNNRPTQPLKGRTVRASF

[13] = tested on: MDCK; assay: Cytotoxicity against carbonic anhydrase 9 knockdown MDCK cells assessed as reduction in cell viability at 50 nM pretreated for 1 hr followed by 2 Gy irradiation under normoxic condition by Alamar blue assay; format: cell-based, Canis lupus familiaris; settings: dog, 0.05 µM; how it was run: as §3
[14] = tested on: MDCK; assay: Cytotoxicity against carbonic anhydrase 9 knockdown MDCK cells assessed as reduction in cell viability at 50 nM after 72 hrs under anoxic condition by Alamar blue assay; format: cell-based, Canis lupus familiaris; settings: dog, 0.05 µM
How it was run: (§5)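 ATR inhibitor without irradiation: MDCK CAIX+ or scrambled-control CAIX− cells were preconditioned 24 h at ≤0.02% O2 (anoxia) or 21% O2. Compound was added in 0.5% DMSO for 72 h, then washed off. Cells regrew 72 h under normoxia, followed by 2 h alamarBlue conversion. Viability is relative to control.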

[15] = tested on: MDCK; assay: Cytotoxicity against carbonic anhydrase 9 knockdown MDCK cells assessed as reduction in cell viability at 50 nM pretreated for 72 hrs followed by 72 hrs incubation under normoxic condition by Alamar blue assay; format: cell-based, Canis lupus familiaris; settings: dog, 0.05 µM; how it was run: as §5
[16] = tested on: MDCK; assay: Cytotoxicity against MDCK cells expressing carbonic anhydrase 9 assessed as reduction in cell viability at 50 nM after 72 hrs under anoxic condition by Alamar blue assay; format: functional, cell-based; settings: Canis lupus familiaris; how it was run: as §5
[17] = tested on: MDCK; assay: Cytotoxicity against carbonic anhydrase 9 knockdown MDCK cells assessed as reduction in cell viability at 50 nM pretreated for 1 hr followed by 4 Gy irradiation under anoxic condition by Alamar blue assay; format: cell-based, Canis lupus familiaris; settings: dog, 0.05 µM; how it was run: as §3
[18] = tested on: MDCK; assay: Cytotoxicity against MDCK cells expressing carbonic anhydrase 9 assessed as reduction in cell viability at 50 nM pretreated for 1 hr followed by 4 Gy irradiation under anoxic condition by Alamar blue assay; format: functional, cell-based; settings: Canis lupus familiaris; how it was run: as §3
[19] = tested on: MDCK; assay: Cytotoxicity against MDCK cells expressing carbonic anhydrase 9 assessed as reduction in cell viability at 50 nM pretreated for 72 hrs followed by 72 hrs incubation under normoxic condition by Alamar blue assay; format: functional, cell-based; settings: Canis lupus familiaris; how it was run: as §5
[20] = tested on: MDCK; assay: Cytotoxicity against MDCK cells expressing carbonic anhydrase 9 assessed as reduction in cell viability at 50 nM pretreated for 1 hr followed by 2 Gy irradiation under normoxic condition by Alamar blue assay; format: functional, cell-based; settings: Canis lupus familiaris; how it was run: as §3
[21] = tested on: HCT-116; assay: Effect on mitochondrial respiration in carbonic anhydrase 9 knockdown human HCT116 cells assessed as reduction in oxygen consumption rate at 0.5 mM after 24 hrs under hypoxic condition […]; format: ADME, cell-based; settings: hct-116, 24 h, 500 µM
How it was run: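 HCT116 cells with constitutive CAIX knockdown or scrambled control were seeded at 1.5×10^4 cells/well and kept 18 h at 0.2% O2. Medium was then switched to DMEM with 25 mM glucose, 4 mM glutamine and 1 mM pyruvate, 60 min before assay, in a CO2-free incubator at 37 °C. Seahorse XF96 oxygen consumption rate was read at baseline and after injection of drug or PBS vehicle. Values were normalized to BCA protein.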

[22] = Cytotoxicity against carbonic anhydrase 9 knockdown MDCK cells assessed as surviving fraction incubated for 24 hrs measured after 7 days under normoxic condition by methylene blue staining based clonogenic survival assay; format: cell-based, Canis lupus familiaris; settings: dog, read-out: Survival
How it was run: (§6)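 Confluent, high-density MDCK CAIX+/CAIX− cells, to allow CAIX-dependent medium acidification. Drug or vehicle (0.5% DMSO) for 24 h under normoxia (21% O2) or hypoxia (0.2% O2). Cells then trypsinised and reseeded in triplicate at known numbers, grown 7 days. Colonies fixed and stained with 0.4% methylene blue in 70% ethanol. Surviving fraction normalised to vehicle. Three independent biological repeats.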

[23] = tested on: MDCK; assay: Cytotoxicity against MDCK cells expressing carbonic anhydrase 9 assessed as reduction in cell viability after 72 hrs under normoxic condition by Alamar blue assay; format: functional, cell-based; settings: Canis lupus familiaris
[24] = tested on: MDCK; assay: Cytotoxicity against carbonic anhydrase 9 knockdown MDCK cells assessed as reduction in cell viability after 72 hrs under hypoxic condition by Alamar blue assay; format: cell-based; settings: Canis lupus familiaris
[25] = tested on: MDCK; assay: Cytotoxicity against MDCK cells expressing carbonic anhydrase 9 assessed as reduction in cell viability after 72 hrs under hypoxic condition by Alamar blue assay; format: functional, cell-based; settings: Canis lupus familiaris
[26] = tested on: MDCK; assay: Cytotoxicity against carbonic anhydrase 9 knockdown MDCK cells assessed as reduction in cell viability after 72 hrs under normoxic condition by Alamar blue assay; format: cell-based; settings: Canis lupus familiaris
[27] = tested on: MDCK; assay: Cytotoxicity against MDCK cells expressing carbonic anhydrase 9 assessed as surviving fraction incubated for 24 hrs measured after 7 days under hypoxic condition by methylene blue staining based clonogenic survival assay; format: functional, Canis lupus familiaris; how it was run: as §6
[28] = tested on: HCT-116; assay: Effect on mitochondrial respiration in human HCT116 cells expressing carbonic anhydrase 9 assessed as reduction in oxygen consumption rate at 2 mM […]; format: functional, cell-based
[29] = tested on: HCT-116; assay: Effect on mitochondrial respiration in carbonic anhydrase 9 knockdown human HCT116 cells assessed as reduction in oxygen consumption rate at 2 mM […]; format: cell-based; settings: hct-116, 2000 µM

Compound: [H]/N=C(/N)N/C(=N/[H])NCCc1ccccc1 [PHENFORMIN]
Ki [5]: > 50 µM
Ki [6]: > 50 µM
Ki [8]: > 50 µM
Activity [21]: Toxic
Ki [12]: > 50 µM

Compound: Cn1nnc2c(C(=O)NOS(N)(=O)=O)ncn2c1=O
Ki [5]: > 50 µM
viability at 24 h [22]: 46.1%
Ki [6]: > 50 µM
IC50 [23]: > 1000 µM
Ki [8]: > 50 µM
IC50 [24]: 1000 µM
IC50 [25]: > 1000 µM
IC50 [26]: 719 µM
Survival [27]: 26.1%
Ki [12]: > 50 µM

The next lines start with results.

Ki [5]: > 50 µM
Ki [6]: > 50 µM
Ki [8]: > 50 µM
Ki [12]: > 50 µM
Compound: CS(=O)(=O)c1ccc(-c2cnc(NS(N)(=O)=O)c(C(=O)Nc3ccccc3)n2)cc1
Activity [1]: Toxic
Activity [2]: Non-Toxic
Activity [3]: Non-Toxic
Activity [4]: Toxic
Activity [7]: Active
Activity [9]: Active
Activity [10]: Active
Activity [11]: Active

Ki [5]: > 50 µM
Ki [6]: > 50 µM
Ki [8]: > 50 µM
Ki [12]: > 50 µM
Compound: CNCc1ccc(-c2cc(-c3nc(-c4ccc(S(=O)(=O)C(C)C)cc4)cnc3N)on2)cc1 [BERZOSERTIB]
Activity [13]: Non-Toxic
Activity [14]: Toxic
Activity [15]: Toxic
Activity [16]: Active
Activity [17]: Non-Toxic
Activity [18]: Active
Activity [19]: Active
Activity [20]: Active

Ki [6]: 0.0202 µM
Compound: Cl.N=C(N)NC(=N)NCCc1ccc(S(N)(=O)=O)cc1
Activity [28]: inactive
Activity [29]: Non-Toxic
